Reference: ChEMBL document CHEMBL1127500, “Structure-activity studies of benzimidazole-based DNA-cleaving agents. Comparison of benzimidazole, pyrrolobenzimidazole, and tetrahydropyridobenzimidazole analogues” (1994)

Legend:
Format in all cases: functional
A549 = experiment: Antitumor activity against A549/ATCC cell line; conditions: Homo sapiens
Summary of the method: (§1)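 Drugs were screened against a panel of up to 60 human cancer cell lines. The end-point was LC50, the drug concentration lethal to 50% of the cancer cells. Values were expressed as log LC50 and plotted as mean graphs centred on the log of the panel-mean LC50. Bars to the right mark lines with lower log LC50 than the mean.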

CCRF-CEM = experiment: Antitumor activity against CCRF-CEM leukemia cell line; conditions: Homo sapiens, read-out: Log LC50 (the source's name) (converted); summary of the method: as §1
DMS-114 = experiment: Antitumor activity against DMS 114 cell line; conditions: Homo sapiens; summary of the method: as §1
EKVX = experiment: Antitumor activity against EKVX cell line; conditions: Homo sapiens; summary of the method: as §1
HCT-15 = experiment: Antitumor activity against HCT-15 cell line; conditions: Homo sapiens, read-out: Log LC50 (the source's name) (converted); summary of the method: as §1
HOP-62 = experiment: Antitumor activity against HOP-62 cell line; conditions: Homo sapiens; summary of the method: as §1
HOP-18 = experiment: Antitumor activity against HOP-18 cell line; conditions: Homo sapiens, read-out: Log LC50 (the source's name) (converted); summary of the method: as §1
HOP-92 = experiment: Antitumor activity against HOP-92 cell line; conditions: Homo sapiens, read-out: Log LC50 (the source's name) (converted); summary of the method: as §1
HT-29 = experiment: Antitumor activity against HT 29 cell line; conditions: Homo sapiens, read-out: Log LC50 (the source's name) (converted); summary of the method: as §1
K562 = experiment: Antitumor activity against K-562 leukemia cell line; conditions: Homo sapiens, read-out: Log LC50 (the source's name) (converted); summary of the method: as §1
KM12 = experiment: Antitumor activity against KM 12 cell line; conditions: Homo sapiens, read-out: Log LC50 (the source's name) (converted); summary of the method: as §1
KM-20L2 = experiment: Antitumor activity against KM 20L2 cell line; conditions: Homo sapiens; summary of the method: as §1
IGROV-1 = experiment: Antitumor activity against IGROVI cell line; conditions: Homo sapiens; summary of the method: as §1
LXFL 529 = experiment: Antitumor activity against […] cell line; conditions: Homo sapiens; summary of the method: as §1
M14 = experiment: Antitumor activity against M 14 cell line; conditions: Homo sapiens; summary of the method: as §1
M19-MEL = experiment: Antitumor activity against M 19-MEL cell line; conditions: Homo sapiens; summary of the method: as §1
LOX IMVI = experiment: Antitumor activity against LOX IMVI cell line; conditions: Homo sapiens; summary of the method: as §1
MOLT-4 = experiment: Antitumor activity against MOLT-4 leukemia cell line; conditions: Homo sapiens; summary of the method: as §1
Malme-3M = experiment: Antitumor activity against MALME-3M cell line; conditions: Homo sapiens; summary of the method: as §1
NCI-H522 = experiment: Antitumor activity against NCI-H522 cell line; conditions: Homo sapiens; summary of the method: as §1
NCI-H226 = experiment: Antitumor activity against NCI-H226 cell line; conditions: Homo sapiens; summary of the method: as §1
OVCAR-8 = experiment: Antitumor activity against OVCAR-8 cell line; conditions: Homo sapiens, read-out: Log LC50 (the source's name) (converted); summary of the method: as §1
OVCAR-3 = experiment: Antitumor activity against OVCAR-3 cell line; conditions: Homo sapiens; summary of the method: as §1
NCI-H322M = experiment: Antitumor activity against NCI-H322M cell line; conditions: Homo sapiens, read-out: Log LC50 (the source's name) (converted); summary of the method: as §1
OVCAR-5 = experiment: Antitumor activity against OVCAR-5 cell line; conditions: Homo sapiens; summary of the method: as §1
RPMI-8226 = experiment: Antitumor activity against RPMI-8226 leukemia cell line; conditions: Homo sapiens, read-out: Log LC50 (the source's name) (converted); summary of the method: as §1
CAKI-1 = experiment: Antitumor activity against Renal cancer CAKI-1 cell line; conditions: Homo sapiens, read-out: Log LC50 (the source's name) (converted); summary of the method: as §1
786-0 = experiment: Antitumor activity against Renal cancer 786-O cell line; conditions: Homo sapiens; summary of the method: as §1
ACHN = experiment: Antitumor activity against Renal cancer ACHN cell line; conditions: Homo sapiens, read-out: Log LC50 (the source's name) (converted); summary of the method: as §1
SN12C = experiment: Antitumor activity against Renal cancer SN 12C cell line; conditions: Homo sapiens; summary of the method: as §1
TK-10 = experiment: Antitumor activity against Renal cancer TK-10 cell line; conditions: Homo sapiens; summary of the method: as §1
UO-31 = experiment: Antitumor activity against Renal cancer UO-31 cell line; conditions: Homo sapiens; summary of the method: as §1
SK-MEL-2 = experiment: Antitumor activity against SK-MEL-2 cell line; conditions: Homo sapiens, read-out: Log LC50 (the source's name) (converted); summary of the method: as §1
SF-539 = experiment: Antitumor activity against SF-539 cell line; conditions: Homo sapiens; summary of the method: as §1
SNB-19 = experiment: Antitumor activity against SNB-19 cell line; conditions: Homo sapiens
Summary of the method: (§2)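 Screened against a panel of up to 60 human cancer cell lines. Read-out is LC50, the drug concentration lethal to 50% of the cells, expressed as log LC50. The mean log LC50 across the screened lines is the centre line of the mean graph. Each line's deviation from that mean is shown as a bar.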

SNB- = experiment: Antitumor activity against SNB-71 cell line; conditions: Homo sapiens, read-out: Log LC50 (the source's name) (converted); summary of the method: as §2
SF-295 = experiment: Antitumor activity against SF-295 cell line; conditions: Homo sapiens, read-out: Log LC50 (the source's name) (converted); summary of the method: as §1
SW-620 = experiment: Antitumor activity against SW-620 cell line; conditions: Homo sapiens; summary of the method: as §2
SK-MEL-5 = experiment: Antitumor activity against SK-MEL-5 cell line; conditions: Homo sapiens; summary of the method: as §2
SNB-75 = experiment: Antitumor activity against SNB-75 cell line; conditions: Homo sapiens; summary of the method: as §2
SK-OV-3 = experiment: Antitumor activity against SK-OV-3 cell line; conditions: Homo sapiens, read-out: Log LC50 (the source's name) (converted); summary of the method: as §2
SK-MEL-28 = experiment: Antitumor activity against SK-MEL-28 cell line; conditions: Homo sapiens; summary of the method: as §2
UACC-257 = experiment: Antitumor activity against UACC-257 cell line; conditions: Homo sapiens; summary of the method: as §2
U-251 = experiment: Antitumor activity against U251 cell line; conditions: Homo sapiens; summary of the method: as §2
[1] = Mean log10 LC50 was determined; summary of the method: as §2
DLD-1 = experiment: Antitumor activity against DLD-1 cell line; conditions: Homo sapiens; summary of the method: as §1
HCC 2998 = experiment: Antitumor activity against HCC2998 cell line; conditions: Homo sapiens, read-out: Log LC50 (the source's name) (converted); summary of the method: as §1
SF-268 = experiment: Antitumor activity against SF-268 cell line; conditions: Homo sapiens; summary of the method: as §1
XF498 = experiment: Antitumor activity against XF 498 cell line; conditions: Homo sapiens, read-out: Log LC50 (the source's name) (converted); summary of the method: as §2
RXF 393 = experiment: Antitumor activity against Renal cancer RXF-393 cell line; conditions: Homo sapiens; summary of the method: as §1
OVCAR-4 = experiment: Antitumor activity against OVCAR-4 cell line; conditions: Homo sapiens; summary of the method: as §1

`CC(=O)OC1CCn2c1nc1c2C(=O)C(N2CC2)=C(C)C1=O` (stereo unspecified) showed an LC50 (A549) of 7760 nM, a CC50 (CCRF-CEM) greater than 100000 nM and an LC50 (DMS-114) greater than 100000 nM. It also gave an LC50 (EKVX) of 832 nM, a CC50 (HCT-15) of 3090 nM and an LC50 (HOP-62) of 219 nM. The CC50 (HOP-18) was 3160 nM, the CC50 (HOP-92) was 11200 nM and the CC50 (HT-29) was 5370 nM. The CC50 (K562) was greater than 100000 nM, the CC50 (KM12) was 1070 nM and the LC50 (concentration lethal to 50% of cells) (KM-20L2) was 4370 nM. The LC50 (IGROV-1) was 8130 nM, the LC50 (LXFL 529) was 525 nM and the LC50 (M14) was 324 nM. The LC50 (M19-MEL) was greater than 100000 nM, the LC50 (LOX IMVI) was 66.1 nM and the LC50 (MOLT-4) was greater than 100000 nM. It also gave an LC50 (Malme-3M) of 589 nM, an LC50 (NCI-H522) of 100 nM and an LC50 (NCI-H226) of 955 nM. For the same compound, the CC50 (OVCAR-8) was 1000 nM, the LC50 (OVCAR-3) was 3390 nM and the CC50 (NCI-H322M) was 2690 nM. It also gave an LC50 (OVCAR-5) of 3390 nM, a CC50 (RPMI-8226) greater than 100000 nM and a CC50 (CAKI-1) of 6460 nM. It also gave an LC50 (786-0) of 347 nM, a CC50 (ACHN) of 2340 nM and an LC50 (SN12C) of 617 nM. It also gave an LC50 (TK-10) of 2880 nM, an LC50 (concentration lethal to 50% of cancer cells) (UO-31) of 145 nM and a CC50 (SK-MEL-2) of 479 nM. It also gave an LC50 (concentration lethal to 50% of cells) (SF-539) of 631 nM, an LC50 (SNB-19) of 2570 nM and a CC50 (SNB-) of 6460 nM. For the same compound, the CC50 (SF-295) was 2000 nM, the LC50 (SW-620) was 4270 nM and the LC50 (SK-MEL-5) was 224 nM. It also gave an LC50 (SNB-75) of 603 nM, a CC50 (SK-OV-3) of 2950 nM and an LC50 (SK-MEL-28) of 603 nM. The LC50 (UACC-257) was 2040 nM, the LC50 (U-251) was 3090 nM and the Mean log LC50 [1] was -5.68. It also gave an LC50 (DLD-1) of 53700 nM, a CC50 (HCC 2998) of 372 nM and an LC50 (SF-268) of 5620 nM. The CC50 (XF498) was 126 nM, the LC50 (RXF 393) was 51.3 nM and the LC50 (OVCAR-4) was 380 nM.
